S100A4 MyoIIA: inhibitors of S100A4-myosin IIA peptide binding, primary screen, biochemical, fluorescence polarization, TAMRA-MyoIIA peptide | Protein S100-A4 (Homo sapiens), P26447 | inhibition, % at 10.7 µM | 360,000 tested, 0.14% active;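 active = mean inhibition of at least 70% across replicates, with every replicate also reaching that level; inconclusive = mean inhibition reaches 70% but some replicates fall short; inactive = mean inhibition below 70%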
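Test system – S100A4 monomer (human) · Compound – single-point compound testing · Schedule – 5 min incubation before reading · Probe or stimulus – TAMRA-labelled myosin IIA heavy-chain peptide probe, 5 nM · Benchmarks – neutral control DMSO, positive control TFP · Medium – Calcium-containing HEPES buffer, pH 7.2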
CAL PDZ FP-1: CAL PDZ peptide-binding inhibitors, primary screen, biochemical, fluorescence polarization, Cer-tagged CAL PDZ, HTS; inhibition, % at 20 µM; AID 504414, 2011; 330,000 tested, 0.02% active; Golgi-associated PDZ and coiled-coil motif-containing protein (Homo sapiens), Q9HD26; purified CAL PDZ, TMR-peptide fluorescence polarization, 1 h;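 active = highest replicate inhibition of at least 40%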;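 also: plate controls were DMSO neutral control wells for no effect and unlabeled competitor peptide control wells for full effect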
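Material: tagged CAL PDZ domain; buffer or medium: 25 mM sodium phosphate pH 7.4, 150 mM NaCl, TCEP, IgG, Thesit; compound dosing: single point, 20 µM; schedule: 1 h incubation at room temperature before polarization reading; measured by: FP readout, S and P plane fluorescence; read-out basis: percent inhibition from loss of millipolarization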
CAL PDZ FP-2: untagged CAL PDZ binding inhibitors, primary screen, biochemical, fluorescence polarization, HTS | Golgi-associated PDZ and coiled-coil motif-containing protein (Homo sapiens), Q9HD26 | purified CAL PDZ, TMR-peptide fluorescence polarization, 1 h | inhibition, % at 24.9 µM | 300,000 tested, 0.92% active;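 active = mean inhibition of at least 30% with at least half of replicates also reaching 30%; inconclusive = no clear call, values can overlap the other calls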;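 also: 0% = DMSO neutral control and 100% = excess unlabeled competitor peptide PRC23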
DENV2 CPE: inhibitors of DENV2 cytopathic effect, primary screen, cell-based, plate reader, single concentration; AID 651640, 2012; 350,000 tested, 1.7% active; DENV2-infected cells, cytopathic effect rescue; CPE inhibition, % at 9.99 µM; in the data active = CPE inhibition above about 20%, passing the limit was not always enough; inconclusive = no clear call, values can overlap the other calls; tested in BHK-21 cells;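 also: 0% = median of neutral control wells and 100% = median of positive control wells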
SIRT5 inh: SIRT5 desuccinylase inhibitors, primary screen, biochemical, fluorescence imaging, single point, set 5; NAD-dependent protein deacylase sirtuin-5, mitochondrial (Homo sapiens), Q9NXA8; inhibition, % at 15 µM; AID 652115, 2013; Purified SirT5, succinyl-peptide AMC, trypsin-coupled fluorescence; 330,000 tested, 1.1% active; in the data active = inhibition above about 15%; inconclusive = no clear call, values can overlap the other calls
ERAP1 inh: human ERAP1 aminopeptidase inhibitors, primary screen, biochemical, single point, plate reader; Endoplasmic reticulum aminopeptidase 1 (Homo sapiens), Q9NZ08; recombinant ERAP1, Leu-AMC fluorescence, 60 min; inhibition, % at 10.7 µM; 340,000 tested, 0.15% active; AID 652197, 2013;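 active = mean replicate inhibition of at least 30%, or all replicates individually reaching that 30% level; inactive = mean below 30% and not every replicate reaching it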;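 also: 0% = neutral control wells and 100% = L-leucinethiol positive control wells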
* marks the source's active call; other numbers are inactive results; ! = not confirmed by another sample. In the library only some 2.9% were active in any assay of this set; here they are far more common.

For O=C(C[C@@H]1CC[C@H](NS(=O)(=O)c2ccc(F)cc2)[C@H](CO)O1)N1CCc2ccccc2C1 the results were S100A4 MyoIIA 6, DENV2 CPE -7, SIRT5 inh 2 and ERAP1 inh -2.
`CCOc1ccc(N(CC(=O)NC2CCCC(C)C2C)S(=O)(=O)c2c(C)noc2C)cc1` (centres undefined) gave S100A4 MyoIIA 3, CAL PDZ FP-1 -1, CAL PDZ FP-2 3 and DENV2 CPE 26*.
`Cc1cccc(/C(N)=N/OC(=O)COc2ccccc2Cl)c1` gave S100A4 MyoIIA -3, CAL PDZ FP-1 -2, CAL PDZ FP-2 -4, DENV2 CPE 10, SIRT5 inh 17* and ERAP1 inh 2.
COc1ccc(-n2nc(C(=O)NCC(=O)O)c3ccccc3c2=O)cc1 was read as S100A4 MyoIIA -2, CAL PDZ FP-1 0, CAL PDZ FP-2 1, DENV2 CPE 4, SIRT5 inh 0 and ERAP1 inh 2.
Screening CO[C@@H]1CN(C)C(=O)c2cc(NC(=O)CC(F)(F)F)ccc2OC[C@@H](C)N(C(=O)C2CCOCC2)C[C@@H]1C returned S100A4 MyoIIA -41, DENV2 CPE -10 and ERAP1 inh 1.
For O=C(NCCC(=O)N1CCCC1)c1ccccc1Cl the results were S100A4 MyoIIA 7, CAL PDZ FP-1 0, CAL PDZ FP-2 39*, DENV2 CPE 2, SIRT5 inh -1 and ERAP1 inh -6.
`CCC(=O)Nc1ccc2c(c1)OC[C@@H](C)N(C(=O)CN1CCOCC1)C[C@H](C)[C@@H](OC)CN(C)C2=O` gave S100A4 MyoIIA 2, DENV2 CPE 12, SIRT5 inh -1 and ERAP1 inh 0.
Screening Cc1cnc(NC(=O)c2cc3ccccc3o2)s1 returned S100A4 MyoIIA 2, CAL PDZ FP-1 -1, CAL PDZ FP-2 -5, DENV2 CPE 13, SIRT5 inh 112* and ERAP1 inh 1.
For CCCN1C[C@H](C)[C@H](OC)CN(C)C(=O)c2cc(NC(=O)NC3CCCCC3)ccc2OC[C@@H]1C the results were S100A4 MyoIIA 116*, DENV2 CPE 15, SIRT5 inh 4 and ERAP1 inh 0.
Screening Cn1ccc2c(-c3ccc(C(C)(C)C)cc3)cc3c(c21)C1CCC3C1 (centres undefined) returned S100A4 MyoIIA -1, DENV2 CPE 21* and ERAP1 inh 0.
Screening COC(=O)C1=C(C)NC(C)=C(C(=O)OC)C1C(=O)OC(C)C(=O)c1ccccc1 (centres undefined) returned S100A4 MyoIIA -3, CAL PDZ FP-1 0, CAL PDZ FP-2 50*!, DENV2 CPE inconclusive, SIRT5 inh 2 and ERAP1 inh 7.
Screening Cn1cnc2c(NCc3ccco3)ncnc21 returned S100A4 MyoIIA 0, CAL PDZ FP-1 1, CAL PDZ FP-2 8, DENV2 CPE inconclusive, SIRT5 inh 30* and ERAP1 inh 0.
COc1ccc(C(=O)NCC(=O)OCC(=O)c2cc(OC)c(OC)c(OC)c2)cc1OC was read as S100A4 MyoIIA 2, CAL PDZ FP-1 -2, CAL PDZ FP-2 -1, DENV2 CPE -3, SIRT5 inh -4 and ERAP1 inh -1.
CC(=O)c1cccc(NC(=O)CCCSc2ccccc2)c1 was read as S100A4 MyoIIA -1, CAL PDZ FP-1 0, CAL PDZ FP-2 2, DENV2 CPE 6, SIRT5 inh 16* and ERAP1 inh -2.
`CC1=CC(C)(C)NC(=S)N1c1cccc2cc(S(=O)(=O)O)ccc12` gave S100A4 MyoIIA -1, CAL PDZ FP-1 1, CAL PDZ FP-2 -3, DENV2 CPE -1, SIRT5 inh 20* and ERAP1 inh 12.
COc1ccc(C[C@H]2CN3C(=NC[C@@H]3C(C)C)N2C[C@H](C)NC(=O)c2ccc(C)c(Br)c2)cc1 was read as S100A4 MyoIIA 4, CAL PDZ FP-1 -2, CAL PDZ FP-2 0 and DENV2 CPE -16.
C[C@@H]1CN([C@@H](C)CO)C(=O)c2cc(NS(=O)(=O)c3cccs3)ccc2O[C@@H](C)CCCCO[C@H]1CN(C)S(=O)(=O)c1cccs1 was read as S100A4 MyoIIA -8, DENV2 CPE 4, SIRT5 inh 1 and ERAP1 inh -3.
For CC(C)C[C@H](NC(=O)C1CCN(C(=O)[C@H](Cc2ccccc2)NC(=O)OC(C)(C)C)CC1)C(=O)O the results were S100A4 MyoIIA -2, CAL PDZ FP-1 0, CAL PDZ FP-2 -5, DENV2 CPE 8, SIRT5 inh 22* and ERAP1 inh -3.
`O=C(CS)NCCCCCCNC(=O)[C@H]1C[C@H]2C(=O)NCC(=O)N2[C@H]1c1cccc(OCCO)c1` gave S100A4 MyoIIA -5, DENV2 CPE 7, SIRT5 inh 0 and ERAP1 inh -1.
Screening C[C@H](NC(=O)C[C@@H]1C=C[C@@H](NC(=O)C2CCC2)[C@H](CO)O1)c1ccccc1 returned S100A4 MyoIIA 0, DENV2 CPE -8, SIRT5 inh 1 and ERAP1 inh 4.
`COC(=O)[C@]1(Cc2ccccc2)N[C@H](CN(C)C(C)=O)[C@@H]2C(=O)N(C)C(=O)[C@@H]21` gave S100A4 MyoIIA -10, CAL PDZ FP-1 1, CAL PDZ FP-2 0, DENV2 CPE 23* and ERAP1 inh 2.
Cc1ccc(S(=O)(=O)Cc2ccccc2Cl)cc1 was read as S100A4 MyoIIA 0, CAL PDZ FP-1 0, CAL PDZ FP-2 -3, DENV2 CPE 29*, SIRT5 inh 1 and ERAP1 inh 1.
CCc1nnc(NC(=O)CSc2nc(-c3ccc(OC)cc3)ns2)s1 was read as CAL PDZ FP-1 0 and CAL PDZ FP-2 51*.
For Cc1ccc(S(=O)(=O)Nc2ccc3c(c2)C(=O)N([C@H](C)CO)C[C@H](C)[C@@H](CN(C)C(=O)Nc2c(C)noc2C)OCCCC[C@@H](C)O3)cc1 the results were S100A4 MyoIIA 8, DENV2 CPE -3, SIRT5 inh -6 and ERAP1 inh 0.
For C[C@H]1CN([C@@H](C)CO)C(=O)c2cc(NC(=O)NC3CCCCC3)ccc2O[C@H]1CN(C)Cc1ccc(C(F)(F)F)cc1 the results were S100A4 MyoIIA 6, DENV2 CPE 12, SIRT5 inh 4 and ERAP1 inh -1.
